“And” between values parts separate entries of the source, which are not always exact repeats. Equal entries are not always repeated.
Tested on: Fibroblast
Experiment: Multiplex assay against human fibroblast
Assay type: toxicity, cell-based
In short: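 Cells were classed with CellPathfinder machine-learning gating, first as Hoechst high-intensity objects or normal cells, then (normal cells) as healthy, pyknosed or fragmented nuclei, and finally (pyknosed cells) as mitotic or apoptotic. Staining of live cells at seeding used Hoechst33342, BioTracker Green Microtubule Cytoskeleton Dye, MitoTracker Red and Annexin V Alexa Fluor 680, with imaging on a CQ1 microscope at 37°C and 5% CO2 after compound addition. Tubulin, mitochondrial-mass and membrane-permeability phenotypes are per cents of healthy-nucleus cells.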

[1] = 12 h, 1 µM, compound concentration 1 uM
[2] = 12 h, 10 µM, compound concentration 10 uM
[3] = 24 h, 1 µM, compound concentration 1 uM
[4] = 24 h, 10 µM, compound concentration 10 uM
[5] = 48 h, 1 µM, compound concentration 1 uM
[6] = 48 h, 10 µM, compound concentration 10 uM

For `C=CC(=O)N1CCC[C@@H](n2nc(C(=O)Nc3ccc(CC(=O)N(C)C)c(C)c3C)c3c(N)ncnc32)C1`, the “Population Fragmented Nuclei (%)” value [1] was 10.1% and 3.17%, the “Population Healthy Nuclei (%)” value [1] was 56.73% and 73.02% and the “Population Hoechst High Intensity Objects (%)” value [1] was 0%. The “Population Membrane Permeable-Phenotype (%)” value [1] was 1.69% and 0.72%, the “Population Mitochondria Different-Phenotype (%)” value [1] was 9.32% and 5.8% and the “Population Mitotic Cells (%)” value [1] was 97.1% and 80%. For the same compound, the “Population Normal (%)” value [1] was 100%, the “Population Pyknosed Nuclei (%)” value [1] was 33.17% and 23.81% and the “Population Tubulin-Different-Phenotype (%)” value [1] was 14.41% and 5.8%. For the same compound, the “Total Cell Count” value [1] was 208 and 189, the “Population Apoptotic (%)” value [2] was 5.56% and 8.57% and the “Population Fragmented Nuclei (%)” value [2] was 8.2% and 7.93%. For the same compound, the “Population Healthy Nuclei (%)” value [2] was 62.3% and 70.73%, the “Population Hoechst High Intensity Objects (%)” value [2] was 0% and the “Population Membrane Permeable-Phenotype (%)” value [2] was 9.65% and 7.76%. The “Population Mitochondria Different-Phenotype (%)” value [2] was 11.4% and 13.79%, the “Population Mitotic Cells (%)” value [2] was 94.44% and 91.43% and the “Population Normal (%)” value [2] was 100%. The “Population Pyknosed Nuclei (%)” value [2] was 29.51% and 21.34%, the “Population Tubulin-Different-Phenotype (%)” value [2] was 21.93% and 32.76% and the “Total Cell Count” value [2] was 183 and 164. For the same compound, the “Population Apoptotic (%)” value [3] was 18.18% and 16.67%, the “Population Fragmented Nuclei (%)” value [3] was 12.88% and 6.53% and the “Population Healthy Nuclei (%)” value [3] was 68.24% and 78.39%. For the same compound, the “Population Hoechst High Intensity Objects (%)” value [3] was 0%, the “Population Membrane Permeable-Phenotype (%)” value [3] was 3.77% and 2.56% and the “Population Mitochondria Different-Phenotype (%)” value [3] was 7.55% and 8.33%. For the same compound, the “Population Mitotic Cells (%)” value [3] was 81.82% and 83.33%, the “Population Normal (%)” value [3] was 100% and the “Population Pyknosed Nuclei (%)” value [3] was 18.88% and 15.08%. The “Population Tubulin-Different-Phenotype (%)” value [3] was 13.21% and 10.26%, the “Total Cell Count” value [3] was 233 and 199 and the “Population Fragmented Nuclei (%)” value [4] was 12.56% and 7.73%. The “Population Healthy Nuclei (%)” value [4] was 67.34% and 70.72%, the “Population Hoechst High Intensity Objects (%)” value [4] was 0% and the “Population Membrane Permeable-Phenotype (%)” value [4] was 8.96% and 3.12%. The “Population Mitochondria Different-Phenotype (%)” value [4] was 9.7% and 14.06%, the “Population Mitotic Cells (%)” value [4] was 95% and 84.62% and the “Population Normal (%)” value [4] was 100%. For the same compound, the “Population Pyknosed Nuclei (%)” value [4] was 20.1% and 21.55%, the “Population Tubulin-Different-Phenotype (%)” value [4] was 23.13% and 33.59% and the “Total Cell Count” value [4] was 199 and 181. For the same compound, the “Population Apoptotic (%)” value [5] was 13.79% and 22.22%, the “Population Fragmented Nuclei (%)” value [5] was 7.48% and 7.76% and the “Population Healthy Nuclei (%)” value [5] was 81.1% and 84.02%. The “Population Hoechst High Intensity Objects (%)” value [5] was 0%, the “Population Membrane Permeable-Phenotype (%)” value [5] was 0.97% and 1.63% and the “Population Mitotic Cells (%)” value [5] was 86.21% and 77.78%. For the same compound, the “Population Normal (%)” value [5] was 100%, the “Population Pyknosed Nuclei (%)” value [5] was 11.42% and 8.22% and the “Population Tubulin-Different-Phenotype (%)” value [5] was 5.34% and 12.5%. The “Total Cell Count” value [5] was 254 and 219, the “Population Apoptotic (%)” value [6] was 22.22% and 18.75% and the “Population Fragmented Nuclei (%)” value [6] was 7.14% and 11.46%. The “Population Healthy Nuclei (%)” value [6] was 84.29% and 80.21%, the “Population Hoechst High Intensity Objects (%)” value [6] was 0% and the “Population Membrane Permeable-Phenotype (%)” value [6] was 3.39% and 5.84%. The “Population Mitochondria Different-Phenotype (%)” value [6] was 12.99% and 3.9%, the “Population Mitotic Cells (%)” value [6] was 77.78% and 81.25% and the “Population Normal (%)” value [6] was 100%. The “Population Pyknosed Nuclei (%)” value [6] was 8.57% and 8.33%, the “Population Tubulin-Different-Phenotype (%)” value [6] was 19.21% and 29.22% and the “Total Cell Count” value [6] was 210 and 192.

For `CC(N)C1CCC(C(=O)Nc2ccncc2)CC1` (stereo not drawn), the “Population Fragmented Nuclei (%)” value [1] was 12.67% and 4.31%, the “Population Healthy Nuclei (%)” value [1] was 64.25% and 88.36% and the “Population Hoechst High Intensity Objects (%)” value [1] was 0%. The “Population Membrane Permeable-Phenotype (%)” value [1] was 2.82% and 2.93%, the “Population Mitochondria Different-Phenotype (%)” value [1] was 7.75% and 8.29% and the “Population Mitotic Cells (%)” value [1] was 94.12% and 82.35%. For the same compound, the “Population Normal (%)” value [1] was 100%, the “Population Tubulin-Different-Phenotype (%)” value [1] was 11.27% and 12.2% and the “Total Cell Count” value [1] was 221 and 232. For the same compound, the “Population Apoptotic (%)” value [2] was 19.3% and 38.89%, the “Population Fragmented Nuclei (%)” value [2] was 9.18% and 4.02% and the “Population Healthy Nuclei (%)” value [2] was 63.29% and 85.63%. For the same compound, the “Population Hoechst High Intensity Objects (%)” value [2] was 0%, the “Population Membrane Permeable-Phenotype (%)” value [2] was 3.05% and 0% and the “Population Mitochondria Different-Phenotype (%)” value [2] was 10.69% and 10.07%. For the same compound, the “Population Mitotic Cells (%)” value [2] was 80.7% and 61.11%, the “Population Normal (%)” value [2] was 100% and the “Population Pyknosed Nuclei (%)” value [2] was 27.54% and 10.34%. For the same compound, the “Population Tubulin-Different-Phenotype (%)” value [2] was 10.69% and 8.05%, the “Total Cell Count” value [2] was 207 and 174 and the “Population Apoptotic (%)” value [3] was 11.11% and 33.33%. For the same compound, the “Population Fragmented Nuclei (%)” value [3] was 6.64% and 2.82%, the “Population Healthy Nuclei (%)” value [3] was 78.42% and 89.92% and the “Population Hoechst High Intensity Objects (%)” value [3] was 0%. The “Population Membrane Permeable-Phenotype (%)” value [3] was 4.23% and 2.69%, the “Population Mitochondria Different-Phenotype (%)” value [3] was 0.53% and 5.83% and the “Population Mitotic Cells (%)” value [3] was 88.89% and 66.67%. For the same compound, the “Population Normal (%)” value [3] was 100%, the “Population Pyknosed Nuclei (%)” value [3] was 14.94% and 7.26% and the “Population Tubulin-Different-Phenotype (%)” value [3] was 7.41% and 11.66%. The “Total Cell Count” value [3] was 241 and 248, the “Population Apoptotic (%)” value [4] was 18.18% and 44.44% and the “Population Fragmented Nuclei (%)” value [4] was 6.51% and 6.08%. The “Population Healthy Nuclei (%)” value [4] was 78.14% and 88.95%, the “Population Hoechst High Intensity Objects (%)” value [4] was 0% and the “Population Membrane Permeable-Phenotype (%)” value [4] was 2.38% and 0%. For the same compound, the “Population Mitochondria Different-Phenotype (%)” value [4] was 4.76% and 8.07%, the “Population Mitotic Cells (%)” value [4] was 81.82% and 55.56% and the “Population Normal (%)” value [4] was 100%. For the same compound, the “Population Tubulin-Different-Phenotype (%)” value [4] was 13.69% and 11.8%, the “Total Cell Count” value [4] was 215 and 181 and the “Population Apoptotic (%)” value [5] was 30.77% and 83.33%. For the same compound, the “Population Fragmented Nuclei (%)” value [5] was 11.15% and 6.02%, the “Population Healthy Nuclei (%)” value [5] was 83.85% and 91.57% and the “Population Hoechst High Intensity Objects (%)” value [5] was 0%. The “Population Membrane Permeable-Phenotype (%)” value [5] was 0.92% and 3.07%, the “Population Normal (%)” value [5] was 100% and the “Population Pyknosed Nuclei (%)” value [5] was 5% and 2.41%. The “Population Tubulin-Different-Phenotype (%)” value [5] was 3.21% and 10.09%, the “Total Cell Count” value [5] was 260 and 249 and the “Population Apoptotic (%)” value [6] was 50% and 33.33%. For the same compound, the “Population Fragmented Nuclei (%)” value [6] was 10.31% and 6.56%, the “Population Healthy Nuclei (%)” value [6] was 86.64% and 90.16% and the “Population Hoechst High Intensity Objects (%)” value [6] was 0%. For the same compound, the “Population Membrane Permeable-Phenotype (%)” value [6] was 0.44% and 0.61%, the “Population Mitotic Cells (%)” value [6] was 50% and 66.67% and the “Population Normal (%)” value [6] was 100%. For the same compound, the “Population Pyknosed Nuclei (%)” value [6] was 3.05% and 3.28%, the “Population Tubulin-Different-Phenotype (%)” value [6] was 3.08% and 11.52% and the “Total Cell Count” value [6] was 262 and 183.

Source: ChEMBL document CHEMBL5724801, “EUbOPEN Chemogenomics Library - Multiplex” (2024)
